Calb FLC = C. albicans growth inhibition with fluconazole, primary screen, CaCi-2 strain, Alamar Blue fluorescence | C. albicans CaCi-2 (fluconazole-resistant clinical isolate) + fluconazole, 48 h | growth inhibition, % (test concentration not listed) | hit rate 0.57% among 300,000 | AID 1979, 2009;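 active = growth inhibition above about 58% in most replicates, limit read from the data, passing the limit was not always enough; inconclusive = exactly half the replicates above a set limit; inactive = most replicates below a set limit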;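 note: all wells also contain fluconazole at 8 µg/ml as a sub-toxic cotreatment; 0% = median of DMSO wells and 100% = median of geldanamycin control wells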
HSF1 activator = HSF-1 activators, primary screen, NIH3T3-HGL cells, MG132 stress, luminescence, single point; NIH3T3-HGL HSF-1 luciferase reporter, 8 h; 100% = twice DMSO control signal; activation, % at 9 µM; hit rate 1.7% among 300,000; AID 504408, 2011;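 active = mean replicate activation of at least 50% with a set share of replicates each reaching 50%; inconclusive = only one of those two conditions met; inactive = mean below 50% and too few replicates reaching it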;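 note: 0% = median of the neutral control wells and 100% = twice that signal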
HSF1 inh = HSF1 inhibitors in luciferase reporter cells, primary screen, cell-based, NIH3T3, luminescence; NIH3T3-HGL HSE-luciferase, MG132-induced, luminescence 8 h; active compounds read low; activity change, negative = inhibition, % at 7.5 µM (by protocol); AID 2098, 2009; hit rate 0.77% among 300,000;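 active = more than half of replicate wells show activity change below -50%, luminescence cut by over half; inconclusive = some wells, but at most half, below -50%; inactive = no replicate well below -50%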;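 note: luciferase reports HSF-1 transcriptional activity via heat shock element; 0% = median of DMSO wells and -100% = zero luminescence signal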
T cruzi repl = inhibitors of intracellular T. cruzi growth, primary screen, luminescence, NIH3T3 host cells; inhibition, % (no concentration beside the values); hit rate 1.4% among 300,000; T. cruzi beta-gal in NIH3T3, 90 h;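 active = mean inhibition across valid replicates above about 55%, limit read from the data; inconclusive = mean below that limit but half or more replicates reach it; inactive = mean below it, under half of replicates reach it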;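 note: signal also drops with host cell toxicity which is not excluded here; 0% = plate median of DMSO wells and 100% = zero luminescence signal; higher percent means less beta-gal luminescence so fewer parasites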
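System – NIH/3T3 host cells with β-galactosidase reporter T. cruzi · Doses – single 50 nL compound addition per well in DMSO · Reagent – 5000 T. cruzi trypomastigotes/well · Medium – Low-serum DMEM with 2% FBS · Timing – ≥90 h infection period, 3 h prior cell attachment · Evaluation – parasite load inhibition, % · Technique – GalScreen luminescence, 60 min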
HIF activator = HIF pathway transcriptional activators, primary screen, cell-based, U2OS HRE-luciferase, luminescence. activation, % at 7.5 µM (by protocol). AID 1910, 2009. hit rate 0.32% among 300,000. U2OS HRE-luciferase reporter; normalized: DMSO 0%, desferrioxamine 100%;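 active = mean activation of at least 10% of the iron chelator positive control signal, with at least half of replicates also reaching 10%; inconclusive = mean and replicate majority disagree about reaching 10%; inactive = mean and most replicates under 10%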
The depositor's hits bear a star; ? = inconclusive. Compounds with a hit are over-represented: about 4.4% of the library has one in this group of screens.

SMILES | Calb FLC | HSF1 activator | HSF1 inh | T cruzi repl | HIF activator
CCN(CC)S(=O)(=O)c1ccc(NN=C2CCN(C)CC2)c([N+](=O)[O-])c1 | -26.4 | 30.3 | 3.5 | 58.3* | -0.9
Cc1ccc(N=C2C(=O)Nc3ccccc32)cc1 | 0.5 | 15.3 | -4.0 | -6.5 | -0.2
Cn1c(=O)c2c(nc(N/N=C/c3ccc(OC(=O)c4ccco4)cc3)n2Cc2ccccc2Cl)n(C)c1=O | -6.9 | 1.0 | -4.3 | -5.7 | 0.0
C=CCN1C(=O)/C(=C/c2ccc(-c3ccc(F)cc3)o2)SC1=S | 2.6 | 9.4 | 7.5 | 6.8 | 0.1
CCOc1cc(Cl)c(S(=O)(=O)NCCCN2CCOCC2)cc1Cl | -2.8 | 5.8 | 2.4 | -15.7 | -0.4
O=c1[nH]c(CSc2ccccn2)nc2c1oc1ccccc12 | 22.9 | 108.2* | 47.6 | 6.6 | -0.9
Clc1ccccc1OCCCn1ccnc1 | -1.5 | 0.5 | -4.5 | 1.2 | -0.5
Cc1cc(C)c2cc(CN(CC3CCCO3)S(=O)(=O)c3ccc4c(c3)OCCO4)c(=O)[nH]c2c1 (stereo not given) | -11.5 | 61.8* | 27.9 | 24.3 | 2.6
CN1CCN(c2cc3c(c4c2[nH]c2ccccc24)C(=O)CC(C)(C)C3)CC1 | 101.0* | 12.6 | 6.7 | 45.0 | 0.0
Cc1cc(Cl)ccc1OCCCC(=O)NC1CCN(C)CC1 | -9.9 | -20.4 | 2.2 | 71.3* | 0.1
Cc1ccc(C(=O)Nc2ccccc2C(=O)O)cc1S(=O)(=O)NCc1ccccc1 | -10.2 | -93.5 | -92.1* | -1.7 | 0.0
CCCCn1nnc(NC(=O)c2ccc(-c3ccccc3[N+](=O)[O-])o2)n1 | -11.9 | 6.3 | 12.5 | 4.9 | 1.5
CC(=O)NNC(=S)NC(=O)C(c1ccccc1)c1ccccc1 | 99.1* | -42.7 | -26.7 | -30.4 | -1.0
Oc1ccc(Nc2nc(-c3ccccc3)nc3ccccc23)cc1 | -15.1 | 11.1 | 4.6 | -0.6 | 0.5
CCOC(=O)C1(CCOc2ccccc2)CCN(Cc2ccc(OC)cc2)CC1 | -5.8 | -0.2 | -0.8 | 39.8 | -0.8
CCc1nc2ccccc2c(C(=O)Nc2cccc(C)c2)c1C | -13.7 | -2.5 | -8.0 | -6.3 | -23.4
Fc1ccc(CNc2nc(-c3cccnc3)nc3ccccc23)cc1 | 7.8 | 11.7 | -3.6 | 56.3* | -0.4
CCOc1ccc(OCCOCCOc2c(Cl)cccc2Cl)cc1 | -0.3 | 0.0 | -0.1 | 7.1 | 0.0
COCCN1Cc2cccc(C(=O)Nc3ccc4c(c3)OCCO4)c2C1=O | -1.3 | -56.4 | -52.3* | 1.5 | -0.7
Cc1cccc[n+]1CCCCCCCCCC[n+]1ccccc1C | -6.8 | -7.1 | -7.4 | -15.5 | -0.9
CSc1cccc(NC(=O)CC(C)n2ccnc2)c1 (stereo not given) | -5.4 | -4.7 | -8.1 | -4.9 | -0.4
CC1Cc2ccccc2N1C(=O)/C=C/c1cccc(F)c1 (stereo not given) | ? | 69.6* | 37.4 | -9.0 | 4.9
Nc1ccc(Sc2ccc([N+](=O)[O-])cc2)cc1 | 93.3* | 4.6 | -4.9 | -1.5 | 0.2
O=C(NNc1ccc(O)cc1)c1ccc(Br)cc1 | 94.9* | 21.0 | -4.9 | 42.5 | 0.2
N/C(=N\OC(=O)c1ccc2ccccc2c1)c1ccccc1Cl | 24.7 | 46.9 | 31.1 | 71.5* | 2.8
Cc1cc(SCC(=O)N/N=C/c2ccc(O)cc2O)c(C)cc1Br | 100.6* | 37.5 | 6.7 | 62.0* | 39.0*
Cc1ccc(N=C2C(=O)Nc3ccccc32)cc1C | -22.9 | 51.3* | 8.8 | -6.1 | -31.8
CCn1c2ccccc2c2cc(NC(=O)CSc3nccc(=O)[nH]3)ccc21 | 15.3 | 15.0 | 1.6 | 20.2 | 0.5

Compound activity: PubChem, Broad Institute
